Results published in ChEMBL document CHEMBL1157953, “Antiviral flavans from the leaves of Pithecellobium clypearia” (J Nat Prod, 2006).
Values after ≈ are worked out from the molar mass of the structure shown.

How the values were obtained:
[1] = Cytotoxicity against MDCK cells after 3 days by MTT reduction assay; assay type: cell-based, Canis lupus familiaris; conditions: dog
Summary of the method: (§1)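 Serial sample dilutions (from 40 mg/mL DMSO stock; top test concentration 1000 µg/mL in maintenance medium, 1% FBS with gentamicin) added in triplicate to confluent monolayers, 37 °C, 5% CO2. After 3 days MTT added for 3 h; formazan dissolved in DMSO, OD read at 540 and 690 nm. CC50 = concentration reducing viable cells to 50% of medium control.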

Human alphaherpesvirus 1 = experiment: Antiviral activity against HSV1 15577 in african green monkey Vero cells assessed as reduction of virus induced cytopathic effect; assay type: functional, organism-based; conditions: Human alphaherpesvirus 1, Vero
Summary of the method: (§2)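 CPE reduction assay: confluent monolayers received 0.1 mL of 100 TCID50 virus simultaneously with 0.1 mL of serial 2-fold sample dilutions. Samples were dissolved in DMSO, then diluted into maintenance medium (MEM, 1% FBS, gentamicin, L-glutamine). Incubation at 37 °C, 5% CO2 for 4-6 days. CPE was scored 0-4 against virus and cell controls. IC50 is the concentration halving CPE, estimated from plots.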

[2] = Selectivity index, CC50 for MDCK cells to IC50 for influenza A virus H1N1 A/NWS/33; assay type: functional
Summary of the method: (§3)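 SI = CC50/IC50. CC50 came from an MTT assay: confluent monolayers were exposed in triplicate to sample dilutions for 3 days, then MTT was added for 3 h, formazan was dissolved in DMSO, and OD was read at 540/690 nm. CC50 is the concentration cutting viable cells to 50% of control. IC50 came from the CPE reduction assay in the matching cell line.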

Coxsackievirus B3 = experiment: Antiviral activity against Cox B3 virus in human Hep2 cells assessed as reduction of virus induced cytopathic effect; assay type: functional, organism-based; conditions: Enterovirus B, HEp-2; summary of the method: as §2
[3] = Cytotoxicity against human Hep2 cells after 3 days by MTT reduction assay; assay type: cell-based, HEp-2; summary of the method: as §1
[4] = system: Respiratory syncytial virus; experiment: Antiviral activity against RSV Long in human Hep2 cells assessed as reduction of virus induced cytopathic effect; assay type: functional, organism-based; conditions: HEp-2; summary of the method: as §2
[5] = Selectivity index, CC50 for african green monkey Vero cells to IC50 for HSV1 15577; assay type: functional; summary of the method: as §3
[6] = Selectivity index, CC50 for human Hep2 cells to IC50 for Cox B3 virus; assay type: functional, HEp-2; summary of the method: as §3
[7] = Cytotoxicity against african green monkey Vero cells after 3 days by MTT reduction assay; assay type: cell-based; conditions: chlorocebus sabaeus; summary of the method: as §1
[8] = Selectivity index, CC50 for human Hep2 cells to IC50 for RSV Long; assay type: functional, HEp-2; summary of the method: as §3

Row | Structure (SMILES) | CC50 at 72 h [1] | MNTC at 72 h ([1]; read-out: MNCC) | IC50 (Human alphaherpesvirus 1) | Ratio CC50/IC50 [2] | IC50 (Coxsackievirus B3) | CC50 at 72 h [3] | MNTC at 72 h ([3]; read-out: MNCC) | IC50 [4] | Ratio CC50/IC50 [5] | Ratio CC50/IC50 [6] | CC50 at 72 h [7] | MNTC at 72 h ([7]; read-out: MNCC) | Ratio CC50/IC50 [8]
1 | O=C(Oc1cc(O)c2c(c1)OC(c1cc(O)c(O)c(O)c1)CC2)c1cc(O)c(O)c(O)c1 (stereo not drawn) | 110 µg/mL (≈ 249 µM) | 62.5 µg/mL | 30 µg/mL (≈ 67.8 µM) | 7 | 12.5 µg/mL (≈ 28.3 µM) | 95 µg/mL (≈ 215 µM) | 25 µg/mL | 5 µg/mL (≈ 11.3 µM) | 4 | 7.6 | 120 µg/mL (≈ 271 µM) | 31.3 µg/mL | 19
2 | Nc1nc2c(ncn2COCCO)c(=O)[nH]1 [ACYCLOVIR] |  |  | 0.25 µg/mL (≈ 1.11 µM) |  | 25 µg/mL (≈ 111 µM) |  |  |  | >2000 |  | > 500 µg/mL |  | 
3 | NC(=O)c1ncn([C@@H]2O[C@H](CO)[C@@H](O)[C@H]2O)n1 [RIBAVIRIN] |  |  |  |  |  |  |  | 3 µg/mL (≈ 12.3 µM) |  |  |  |  | 
